Measurements as given in ChEMBL document CHEMBL3046583, “Design, synthesis, and insecticidal activity of novel pyrazole derivatives containing α-hydroxymethyl-N-benzyl carboxamide, α-chloromethyl-N-benzyl carboxamide, and 4,5-dihydrooxazole moieties” (2012).

How the values were obtained:
Helicoverpa armigera [1] = assay: Stomach toxicity against third-instars Helicoverpa armigera assessed as larvicidal activity at 11 mg/kg at 25 +/- 1 degC after 3 days; assay type: functional
Outline: (§1)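 Diet-incorporation assay on third-instar larvae. Samples dissolved in acetone to the desired final concentrations; 3 mL of test solution mixed evenly into about 27 g of prepared feed, then dispensed into 24-well plates. Run in triplicate at 25 ± 1 °C. Dead/alive scoring 3 days after treatment; mortality corrected by Abbott's formula on a 0–100 scale.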

Helicoverpa armigera [2] = assay: Stomach toxicity against third-instars Helicoverpa armigera assessed as larvicidal activity at 22 mg/kg at 25 +/- 1 degC after 3 days; assay type: functional; outline: as §1
Plutella xylostella [3] = assay: Stomach toxicity against Plutella xylostella (diamondback moth) assessed as larvicidal activity at 200 mg/kg by leaf dip method; assay type: functional
Tetranychus cinnabarinus [4] = assay: Acaricidal activity against Tetranychus cinnabarinus (carmine spider mite) larvae at 600 mg/kg by leaf dip method; assay type: functional
Aphis craccivora [5] = assay: Larvicidal activity against Aphis craccivora (cowpea aphid) at 200 mg/kg by leaf dip method; assay type: functional
Tetranychus cinnabarinus [6] = assay: Acaricidal activity against Tetranychus cinnabarinus (carmine spider mite) adults at 600 mg/kg by leaf dip method; assay type: functional
Tetranychus cinnabarinus [7] = assay: Acaricidal activity against Tetranychus cinnabarinus (carmine spider mite) eggs at 200 mg/kg by leaf dip method; assay type: functional, Egg
Tetranychus cinnabarinus [8] = assay: Acaricidal activity against Tetranychus cinnabarinus (carmine spider mite) eggs at 600 mg/kg by leaf dip method; assay type: functional, Egg
Tetranychus cinnabarinus [9] = assay: Acaricidal activity against Tetranychus cinnabarinus (carmine spider mite) adults at 200 mg/kg by leaf dip method; assay type: functional
Plutella xylostella [10] = assay: Stomach toxicity against Plutella xylostella (diamondback moth) assessed as larvicidal activity at 600 mg/kg by leaf dip method; assay type: functional
Helicoverpa armigera [11] = assay: Stomach toxicity against third-instars Helicoverpa armigera assessed as larvicidal activity at 55 mg/kg at 25 +/- 1 degC after 3 days; assay type: functional; outline: as §1
Culex pipiens pallens [12] = assay: Larvicidal activity against Culex pipiens pallens (mosquito) at 2 mg/kg; assay type: functional
Helicoverpa armigera [13] = assay: Stomach toxicity against third-instars Helicoverpa armigera assessed as larvicidal activity at 110 mg/kg at 25 +/- 1 degC after 3 days; assay type: functional; outline: as §1
Culex pipiens pallens [14] = assay: Larvicidal activity against Culex pipiens pallens (mosquito) at 5 mg/kg; assay type: functional
Aphis craccivora [15] = assay: Larvicidal activity against Aphis craccivora (cowpea aphid) at 600 mg/kg by leaf dip method; assay type: functional
Tetranychus cinnabarinus [16] = assay: Acaricidal activity against Tetranychus cinnabarinus (carmine spider mite) larvae at 200 mg/kg by leaf dip method; assay type: functional
Helicoverpa armigera [17] = assay: Stomach toxicity against third-instars Helicoverpa armigera assessed as larvicidal activity at 5.5 mg/kg at 25 +/- 1 degC after 3 days; assay type: functional; outline: as §1
Culex pipiens pallens [18] = assay: Larvicidal activity against Culex pipiens pallens (mosquito) at 1 mg/kg; assay type: functional

CCc1cc(C(=O)NC(CO)c2ccc(Oc3ccccc3)cc2)n(C)n1 (stereo not drawn)
Activity (Helicoverpa armigera [1]): 0% | Activity (Helicoverpa armigera [2]): 30% | Activity (Plutella xylostella [3]): 45% | Activity (Tetranychus cinnabarinus [4]): 0% | Activity (Aphis craccivora [5]): 70% | Activity (Tetranychus cinnabarinus [6]): 30% | Activity (Tetranychus cinnabarinus [7]): 0% | Activity (Tetranychus cinnabarinus [8]): 20% | Activity (Tetranychus cinnabarinus [9]): 0% | Activity (Plutella xylostella [10]): 90% | Activity (Helicoverpa armigera [11]): 100% | Activity (Culex pipiens pallens [12]): 0% | Activity (Helicoverpa armigera [13]): 100% | Activity (Culex pipiens pallens [14]): 30% | Activity (Aphis craccivora [15]): 95%

CCc1cc(C(=O)NC(CO)c2ccc(Cl)cc2)n(C)n1 (stereo not drawn)
Activity (Helicoverpa armigera [1]): 0% | Activity (Helicoverpa armigera [2]): 50% | Activity (Plutella xylostella [3]): 60% | Activity (Tetranychus cinnabarinus [4]): 25% | Activity (Aphis craccivora [5]): 75% | Activity (Tetranychus cinnabarinus [6]): 25% | Activity (Tetranychus cinnabarinus [8]): 0% | Activity (Tetranychus cinnabarinus [9]): 0% | Activity (Plutella xylostella [10]): 100% | Activity (Helicoverpa armigera [11]): 100% | Activity (Tetranychus cinnabarinus [16]): 0% | Activity (Culex pipiens pallens [12]): 0% | Activity (Helicoverpa armigera [13]): 100% | Activity (Culex pipiens pallens [14]): 20% | Activity (Aphis craccivora [15]): 98%

CCCCCOc1ccc(C(CO)NC(=O)c2cc(CC)nn2C)cc1 (stereo not drawn)
Activity (Helicoverpa armigera [1]): 20% | Activity (Helicoverpa armigera [2]): 60% | Activity (Plutella xylostella [3]): 30% | Activity (Tetranychus cinnabarinus [4]): 20% | Activity (Aphis craccivora [5]): 85% | Activity (Tetranychus cinnabarinus [6]): 45% | Activity (Tetranychus cinnabarinus [7]): 0% | Activity (Helicoverpa armigera [17]): 0% | Activity (Tetranychus cinnabarinus [8]): 20% | Activity (Tetranychus cinnabarinus [9]): 0% | Activity (Plutella xylostella [10]): 45% | Activity (Helicoverpa armigera [11]): 100% | Activity (Tetranychus cinnabarinus [16]): 0% | Activity (Culex pipiens pallens [12]): 0% | Activity (Helicoverpa armigera [13]): 100% | Activity (Culex pipiens pallens [14]): 20% | Activity (Aphis craccivora [15]): 100%

CCc1cc(C(=O)NC(CCl)c2ccc(Cl)cc2)n(C)n1 (stereo not drawn)
Activity (Helicoverpa armigera [1]): 0% | Activity (Helicoverpa armigera [2]): 20% | Activity (Plutella xylostella [3]): 0% | Activity (Tetranychus cinnabarinus [4]): 20% | Activity (Aphis craccivora [5]): 0% | Activity (Tetranychus cinnabarinus [6]): 0% | Activity (Tetranychus cinnabarinus [7]): 0% | Activity (Tetranychus cinnabarinus [8]): 30% | Activity (Plutella xylostella [10]): 30% | Activity (Helicoverpa armigera [11]): 100% | Activity (Tetranychus cinnabarinus [16]): 0% | Activity (Culex pipiens pallens [12]): 0% | Activity (Helicoverpa armigera [13]): 100% | Activity (Culex pipiens pallens [14]): 10% | Activity (Aphis craccivora [15]): 30%

CCc1cc(C2=NC(c3ccc(Oc4ccccc4)cc3)CO2)n(C)n1 (stereo not drawn)
Activity (Helicoverpa armigera [1]): 0% | Activity (Helicoverpa armigera [2]): 40% | Activity (Plutella xylostella [3]): 45% | Activity (Tetranychus cinnabarinus [4]): 70% | Activity (Aphis craccivora [5]): 20% | Activity (Tetranychus cinnabarinus [6]): 40% | Activity (Tetranychus cinnabarinus [7]): 50% | Activity (Tetranychus cinnabarinus [8]): 90% | Activity (Tetranychus cinnabarinus [9]): 10% | Activity (Plutella xylostella [10]): 70% | Activity (Helicoverpa armigera [11]): 100% | Activity (Tetranychus cinnabarinus [16]): 50% | Activity (Culex pipiens pallens [12]): 0% | Activity (Helicoverpa armigera [13]): 100% | Activity (Culex pipiens pallens [14]): 30% | Activity (Aphis craccivora [15]): 50%

CCc1cc(C(=O)NC(CO)c2ccc(C(C)(C)C)cc2)n(C)n1 (stereo not drawn)
Activity (Helicoverpa armigera [1]): 10% | Activity (Helicoverpa armigera [2]): 60% | Activity (Plutella xylostella [3]): 60% | Activity (Tetranychus cinnabarinus [4]): 0% | Activity (Aphis craccivora [5]): 50% | Activity (Tetranychus cinnabarinus [6]): 0% | Activity (Tetranychus cinnabarinus [7]): 40% | Activity (Helicoverpa armigera [17]): 0% | Activity (Tetranychus cinnabarinus [8]): 50% | Activity (Plutella xylostella [10]): 70% | Activity (Helicoverpa armigera [11]): 100% | Activity (Culex pipiens pallens [12]): 0% | Activity (Helicoverpa armigera [13]): 100% | Activity (Culex pipiens pallens [14]): 10% | Activity (Aphis craccivora [15]): 70%

CCc1nn(C)c(C(=O)NC(CO)c2ccc(C(C)(C)C)cc2)c1Cl (stereo not drawn)
Activity (Helicoverpa armigera [1]): 0% | Activity (Helicoverpa armigera [2]): 40% | Activity (Plutella xylostella [3]): 40% | Activity (Tetranychus cinnabarinus [4]): 25% | Activity (Aphis craccivora [5]): 80% | Activity (Tetranychus cinnabarinus [6]): 10% | Activity (Tetranychus cinnabarinus [7]): 0% | Activity (Tetranychus cinnabarinus [8]): 40% | Activity (Tetranychus cinnabarinus [9]): 0% | Activity (Plutella xylostella [10]): 80% | Activity (Helicoverpa armigera [11]): 100% | Activity (Culex pipiens pallens [12]): 0% | Activity (Helicoverpa armigera [13]): 100% | Activity (Culex pipiens pallens [14]): 20% | Activity (Aphis craccivora [15]): 100%

CCCCCOc1ccc(C(CO)NC(=O)c2c(Cl)c(CC)nn2C)cc1 (stereo not drawn)
Activity (Helicoverpa armigera [1]): 0% | Activity (Helicoverpa armigera [2]): 30% | Activity (Plutella xylostella [3]): 30% | Activity (Tetranychus cinnabarinus [4]): 20% | Activity (Aphis craccivora [5]): 95% | Activity (Tetranychus cinnabarinus [6]): 15% | Activity (Tetranychus cinnabarinus [7]): 20% | Activity (Tetranychus cinnabarinus [8]): 30% | Activity (Tetranychus cinnabarinus [9]): 0% | Activity (Plutella xylostella [10]): 90% | Activity (Helicoverpa armigera [11]): 100% | Activity (Tetranychus cinnabarinus [16]): 0% | Activity (Culex pipiens pallens [12]): 0% | Activity (Helicoverpa armigera [13]): 100% | Activity (Culex pipiens pallens [14]): 20% | Activity (Aphis craccivora [15]): 100%

CCc1cc(C2=NC(c3ccc(Cl)cc3)CO2)n(C)n1 (stereo not drawn)
Activity (Helicoverpa armigera [1]): 40% | Activity (Helicoverpa armigera [2]): 70% | Activity (Plutella xylostella [3]): 15% | Activity (Tetranychus cinnabarinus [4]): 40% | Activity (Aphis craccivora [5]): 90% | Activity (Tetranychus cinnabarinus [6]): 20% | Activity (Tetranychus cinnabarinus [7]): 80% | Activity (Helicoverpa armigera [17]): 0% | Activity (Tetranychus cinnabarinus [8]): 100% | Activity (Tetranychus cinnabarinus [9]): 0% | Activity (Plutella xylostella [10]): 60% | Activity (Helicoverpa armigera [11]): 100% | Activity (Tetranychus cinnabarinus [16]): 20% | Activity (Culex pipiens pallens [12]): 0% | Activity (Helicoverpa armigera [13]): 100% | Activity (Culex pipiens pallens [14]): 10% | Activity (Aphis craccivora [15]): 100%

CCCCCOc1ccc(C2COC(c3cc(CC)nn3C)=N2)cc1 (stereo not drawn)
Activity (Helicoverpa armigera [1]): 0% | Activity (Helicoverpa armigera [2]): 30% | Activity (Plutella xylostella [3]): 0% | Activity (Tetranychus cinnabarinus [4]): 30% | Activity (Aphis craccivora [5]): 20% | Activity (Tetranychus cinnabarinus [6]): 20% | Activity (Tetranychus cinnabarinus [7]): 40% | Activity (Tetranychus cinnabarinus [8]): 50% | Activity (Tetranychus cinnabarinus [9]): 0% | Activity (Plutella xylostella [10]): 30% | Activity (Helicoverpa armigera [11]): 100% | Activity (Tetranychus cinnabarinus [16]): 0% | Activity (Culex pipiens pallens [12]): 0% | Activity (Helicoverpa armigera [13]): 100% | Activity (Culex pipiens pallens [14]): 30% | Activity (Aphis craccivora [15]): 75%

CCc1nn(C)c(C(=O)NC(CO)c2ccc(Cl)cc2)c1Cl (stereo not drawn)
Activity (Helicoverpa armigera [1]): 0% | Activity (Helicoverpa armigera [2]): 40% | Activity (Plutella xylostella [3]): 0% | Activity (Tetranychus cinnabarinus [4]): 25% | Activity (Aphis craccivora [5]): 95% | Activity (Tetranychus cinnabarinus [6]): 0% | Activity (Tetranychus cinnabarinus [7]): 0% | Activity (Tetranychus cinnabarinus [8]): 10% | Activity (Plutella xylostella [10]): 30% | Activity (Helicoverpa armigera [11]): 100% | Activity (Tetranychus cinnabarinus [16]): 0% | Activity (Culex pipiens pallens [12]): 0% | Activity (Helicoverpa armigera [13]): 100% | Activity (Culex pipiens pallens [14]): 30% | Activity (Aphis craccivora [15]): 100%

CCCCCOc1ccc(C(CCl)NC(=O)c2cc(CC)nn2C)cc1 (stereo not drawn)
Activity (Helicoverpa armigera [1]): 0% | Activity (Helicoverpa armigera [2]): 40% | Activity (Plutella xylostella [3]): 0% | Activity (Tetranychus cinnabarinus [4]): 70% | Activity (Culex pipiens pallens [18]): 0% | Activity (Aphis craccivora [5]): 80% | Activity (Tetranychus cinnabarinus [6]): 0% | Activity (Tetranychus cinnabarinus [7]): 50% | Activity (Tetranychus cinnabarinus [8]): 70% | Activity (Plutella xylostella [10]): 15% | Activity (Helicoverpa armigera [11]): 100% | Activity (Tetranychus cinnabarinus [16]): 40% | Activity (Culex pipiens pallens [12]): 60% | Activity (Helicoverpa armigera [13]): 100% | Activity (Culex pipiens pallens [14]): 100% | Activity (Aphis craccivora [15]): 100%
